Test results from article PMC9704493 (RSC Advances, 2022).

Columns and labels:
ERK1/2 = assay: Preliminary ERK1/2 inhibition experiments
MCF-7 cells [1] = assay: Cell count assay, MCF-7; format: cell-based; conditions: Homo sapiens, MCF7, 72 h, read-out: growth inhibition, cell count
Outline: (§1)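 Cancer lines were grown in RPMI 1640 with 10% FBS and 1% glutamine at 37 °C/5% CO2, at ≤30 passages. Cells were seeded at 2 × 10^4 per well in 6-well plates and exposed to test compound at 5 or 10 μM for 72 h. Cells were counted by haemocytometer and expressed as % of control (mean ± SD), from 2 independent experiments in triplicate.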

MCF-7 cells [2] = assay: Cell cycle assay; format: cell-based, human; conditions: 24 h; for accumulation of events in G2/M phase: control 11%
Outline: (§2)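 Cells were seeded in 10 cm dishes at 7 × 10^5 (control, 24 h) or 4 × 10^5 (48 and 72 h) per dish and left 24 h at 37 °C. They were then treated with test compound at 5 or 10 μM for 24 h. Floating and trypsinised cells were pooled, PBS-washed, held in cold hypotonic fluorochrome solution overnight at 4 °C in the dark, and analysed by flow cytometry (three internal repeats).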

[3] = tested on: MCF-7 breast cancer cells; assay: MTT cell viability assay, MCF-7; format: cell-based, human; conditions: for GI50: Homo sapiens, MCF7, 72 h, read-out: GI50 values (M) mean ± SD, MCF-7; for Selectivity indices (SI), MCF-7: MCF-7 versus MRC-5 fibroblasts
Outline: (§3)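 Cells were seeded at 3 × 10^3 per well and grown for 24 h at 37 °C/5% CO2. A T0 plate was read at dosing and the others after 72 h. MTT (5 mg mL−1 in PBS) was added for 2.5 h, formazan dissolved in DMSO, and absorbance read at 550 nm. GI50 was interpolated, in triplicate. SI compares MRC-5 with cancer-line activity.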

[4] = tested on: caspases 3 and 7 in HCT-116 cells; assay: Caspase-3/7 activity assay, HCT-116; format: cell-based, human; conditions: HCT-116, 5 and 10 μM, 72 h
Outline: (§4)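 Cells kept in log growth (passaged twice weekly, 37 °C/5% CO2, ≤30 passages) were seeded at 3 × 10^3 per well in opaque white 96-well plates and allowed 24 h at 37 °C. Test compound was added at 5 and 10 μM from fresh 10 mM DMSO stocks for 72 h. Homogeneous caspase-3/7 reagent was added and mixed at 300–500 rpm for 30 s. After 30 min at room temperature, fluorescence was read at 499 nm and 521 nm. Experiments were run in triplicate and reported as mean ± SD.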

[5] = tested on: HCT-116 colorectal carcinoma cells; assay: MTT cell viability assay, HCT-116; format: cell-based, human; conditions: for Selectivity indices (SI), HCT-116: HCT-116 versus MRC-5 fibroblasts; for GI50: Homo sapiens, HCT-116, 72 h, read-out: GI50 values (M) mean ± SD, HCT-116
Outline: as §3

[6] = tested on: caspases 3 and 7 in MCF-7 cells; assay: Caspase-3/7 activity assay, MCF-7; format: cell-based, human; conditions: MCF-7, 5 and 10 μM, 72 h
Outline: as §4

HCT-116 cells [7] = assay: Clonogenic assay, HCT-116 colony formation; format: cell-based, human; conditions: 24 h exposure, second group, printed as HCT-116; for colony formation: 10 μM
Outline: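 HCT-116 cells (RPMI 1640, 10% FBS, 1% glutamine) were seeded at 400 per well in 6-well plates and left to attach for 24 h. They were given test compound at 5 or 10 μM for 24 h, with medium alone as control. Cells were then washed with cold PBS and grown in fresh medium at 37 °C until control colonies reached ≥50 cells. Colonies were methanol-fixed, stained with 0.05% methylene blue and counted. Survival fraction is % of control, from five independent trials (n = 2 each).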

HCT-116 cells [8] = assay: Cell cycle assay; format: cell-based, human; conditions: HCT-116, 5 and 10 μM, 24 h
Outline: as §2

PARP-1 in HCT-116 cells = assay: Western blot of whole and cleaved PARP, HCT-116; format: cell-based, human; conditions: HCT-116, 5 and 10 μM, 24 h
Outline: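 HCT-116 cells were seeded at 1–2 × 10^6 per dish, attached for 24 h, then exposed to test compound at 5 or 10 μM for 24 h. Lysate protein was measured by Bradford assay, and 50 μg per sample was run on SDS-PAGE and blotted to nitrocellulose. Blots were probed for PARP-1, with GAPDH as loading control, and quantified by densitometry. Data are mean ± SD of three independent experiments, analysed by ANOVA with Dunnett's test.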

MRC-5 fibroblasts = assay: MTT cell viability assay, MRC-5 normal fibroblasts; format: cell-based, human; conditions: for GI50: Homo sapiens, MRC5, 72 h, read-out: GI50 values (M) mean ± SD, MRC-5; for more active against the carcinoma cell lines than MRC-5: selectivity over MRC-5
Outline: as §3

HCT-116 cells [9] = assay: Cell count assay, HCT-116; format: cell-based; conditions: Homo sapiens, HCT-116, 72 h, read-out: growth inhibition, cell count
Outline: as §1

Structure (SMILES)	inhibition at 10 µM (MCF-7 cells [1]) [%]	GI50 [3] [M]	Selectivity indices (SI), MCF-7 [3]	caspase 3 and 7 activation [4]	Selectivity indices (SI), HCT-116 [5]	GI50 [5] [M]	caspase 3 and 7 activation [6]	colony formation (HCT-116 cells [7])	GI50 (MRC-5 fibroblasts) [M]	more active against the carcinoma cell lines than MRC-5 (MRC-5 fibroblasts) [×]	inhibition at 5 µM (HCT-116 cells [9]) [%]	inhibition at 10 µM (HCT-116 cells [9]) [%]	further results
Cc1cccc(C=NNc2nc(-c3ccc(C#N)cc3)cs2)c1O [Compound 3f, 2-(2-(2-Hydroxy-3-methylbenzylidene) hydrazinyl)-4-(4-cyanophenyl) thiazole]	100	1e-06 ± 4e-07	17.3	Significant dose-dependent caspase activation	10.8	1.6e-06 ± 1e-07	Significant dose-dependent caspase activation	completely inhibiting colony formation	1.73e-05 ± 7e-07	> 10	–	–	ERK1/2 inhibition (ERK1/2): showed ERK1/2 inhibition; inhibition at 5 µM (MCF-7 cells [1]): 55 to 60%; accumulation of events in G2/M phase (MCF-7 cells [2]; MCF-7, 5 μM): 23%; accumulation of events in G2/M phase (MCF-7 cells [2]; MCF-7, 10 μM): 28%; pre-G1 cell populations (MCF-7 cells [2]; MCF-7, 5 and 10 μM): negligible; inhibition of colony formation (HCT-116 cells [7]; 5 μM): completely inhibiting colony formation; Pre-G1 events (HCT-116 cells [8]): 5–8%; PARP-1 cleavage (PARP-1 in HCT-116 cells): induces concentration-dependent PARP-1 cleavage; whole PARP expression (PARP-1 in HCT-116 cells): down-regulation of whole PARP; SI over MRC-5 fibroblasts (MRC-5 fibroblasts; cancer cell line not given): > 10
N#Cc1ccc(-c2csc(NN=Cc3cc(Br)ccc3O)n2)cc1 [Compound 3h, 2-(2-(5-Bromo-2-hydroxybenzylidene) hydrazinyl)-4-(4-cyanophenyl) thiazole]	65 to 70	7e-06 ± 3e-07	2.3	–	3.6	4.4e-06 ± 3e-07	–	–	1.58e-05 ± 2e-07	–	–	–	–
N#Cc1ccc(-c2csc(NN=Cc3c(F)c(F)c(F)c(F)c3F)n2)cc1 [3a′, 2-(2-((Pentafluorophenyl)methylene)hydrazinyl)-4-(4-cyanophenyl) thiazole]	90 to 95	1.7e-06 ± 3e-07	6.8	–	2.8	4.2e-06 ± 1e-06	–	completely prevented colony formation	1.16e-05 ± 6e-07	–	–	–	–
N#Cc1ccc(-c2csc(NN=Cc3sccc3Br)n2)cc1 [3b′, 2-(2-((3-Bromothiophen-2-yl)methylene)hydrazinyl)-4-(4-cyanophenyl) thiazole]	–	3.9e-06 ± 5e-07	5	Significant dose-dependent caspase activation	12.2	1.6e-06 ± 2e-07	Significant dose-dependent caspase activation	completely prevented colony formation	1.95e-05 ± 3e-07	> 5	50 to 55	90 to 95	–
N#Cc1ccc(-c2csc(NN=Cc3c(Cl)cccc3Cl)n2)cc1 [Compound 3n, 2-(2-(2,6-Dichlorobenzylidene)hydrazinyl)-4-(4-cyanophenyl) thiazole]	–	2.54e-05 ± 1.6e-06	0.5	–	11	1.1e-06 ± 5e-07	–	–	1.21e-05 ± 4e-07	–	50 to 55	100	–
